According to ChEMBL document CHEMBL4477210, “Gramine Derivatives Targeting Ca(2+) Channels and Ser/Thr Phosphatases: A New Dual Strategy for the Treatment of Neurodegenerative Diseases” (J Med Chem, 2016):
Active and inactive are the calls of the source. The calls are words filed in the database; no cut-off is given here.

Assays:
Homo sapiens [1] = species: Homo sapiens; assay: (§1) Suppression of okadaic acid-induced inhibition of PP1/PP2A in human SHSY-5Y cells at 0.1 uM using pNPP as substrate assessed as remaining total phosphatase activity incubated for 30 mins by colorimetric assay (reference value: 68 +/- 2%); assay type: cell-based
Summary of the method: (§2)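 SH-SY5Y cells treated with compound at 0.1 μM plus okadaic acid 15 nM (24 h preincubation, then coincubation). Medium removed; assay buffer with pNPP (10 mM) added, 30 min at 37 °C in the dark, absorbance at 405 nm. For Ser/Thr activity, 1 mM orthovanadate added to the buffer. Expressed as % of untreated cells; at least four experiments.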

Homo sapiens [2] = species: Homo sapiens; assay: as §1, with “Ser/Thr” for “total”, “mins in presence of tyrosine phosphatase inhibitor sodium orthovanadate” for “mins”, “61” for “68”, “3%)” for “2%)”; assay type: cell-based; summary of the method: as §2
[3] = test system: Voltage-gated calcium channel; assay: Inhibition of VGCC in human SHSY-5Y cells assessed as reduction of K+-evoked cytosolic ca2+ at 1 uM incubated for 10 mins prior to KCl addition by Fluo-4-AM probe-based fluorescence analysis; assay type: cell-based
Summary of the method: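 SH-SY5Y cells at confluence (48 h after seeding) loaded with 10 μM Fluo-4/AM plus 0.2% pluronic in Krebs–HEPES (pH 7.4) for 45 min at 37 °C, then washed. Compound at 1 μM for 10 min, then KCl 70 mM. Ex 485/em 520 nm; signal normalized to Fmax (Triton X-100) minus Fmin (MnCl2). At least six experiments versus K+ response without compound.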

SH-SY5Y [4] = assay: Neuroprotective activity in human SH-SY5Y cells assessed as reversal of okadaic acid-induced cytotoxicity at 0.1 uM preincubated for 24 hrs followed by […] by MTT assay; assay type: functional
[5] = (§3) Neuroprotective activity in Sprague-Dawley rat hippocampal cells assessed as reversal of glutamate-induced cytotoxicity at 10 uM incubated for 4 hrs by MTT assay; assay type: functional, Hippocampal neurone
Summary of the method: (§4)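 Hippocampal slices from 2-month-old Sprague–Dawley rats stabilized 45 min at 34 °C, then coincubated 4 h with compound and glutamate 1 mM. Viability by MTT (0.3 mg/mL, 30 min), absorbance at 540 nm. Reported as % protection relative to glutamate-only slices; at least four tissue batches in quadruplicate.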

SH-SY5Y [6] = assay: Cytotoxicity against human SH-SY5Y cells assessed as reduction of cell viability at <10 uM incubated for 48 hrs by MTT assay; assay type: cell-based
Summary of the method: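 SH-SY5Y cells exposed to compounds for 48 h; viability read by MTT reduction (final 0.3 mg/mL, 2 h at 37 °C in the dark), formazan dissolved in DMSO, absorbance at 540 nm, expressed as % of untreated cells.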

Cortical neurone [7] = assay: Cytotoxicity against rat cortical motor neurons assessed as reduction of cell viability at 1 uM incubated for 48 hrs by MTT assay; assay type: cell-based
Summary of the method: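 Rat cortical motor neurons in neurobasal medium with 2% B-27 on poly-D-lysine, grown 8−10 days to a dense network, then exposed to compound for 48 h. Viability read by MTT (0.3 mg/mL final, 30 min, 37 °C, dark), formazan dissolved in DMSO, absorbance 540 nm, expressed as % of untreated cells.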

Bos taurus [8] = species: Bos taurus; assay: Inhibition of VGCC in bovine chromaffin cells assessed as reduction in depolarization-evoked Ca2+ current at 1 uM at -80 mV holding potential using 50 millisec depolarization pulses every 20 secs by patch clamp method; assay type: cell-based
Bos taurus [9] = species: Bos taurus; assay: Inhibition of VGCC in bovine chromaffin cells assessed as potentiation of compound-induced of reduction in depolarization-evoked Ca2+ current at 1 uM at -80 mV holding potential using 50 millisec depolarization pulses every 20 secs in presence of L-type VGCC blocker nifedipine by patch clamp method; assay type: cell-based
Bos taurus [10] = species: Bos taurus; assay: Inhibition of VGCC in bovine chromaffin cells assessed as reduction in depolarization-evoked Ca2+ current at 1 uM at -80 mV holding potential using 50 millisec depolarization pulses every 20 secs in presence of […] N and P/Q type VGCC blocker omega-conotoxin MV2C by patch clamp method; assay type: cell-based
[11] = test system: Voltage-gated calcium channel; assay: Inhibition of VGCC in human SHSY-5Y cells assessed as reduction of K+-evoked cytosolic ca2+ at 3 uM incubated for 10 mins prior to KCl addition by Fluo-4-AM probe-based fluorescence analysis; assay type: cell-based
Summary of the method: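 SH-SY5Y cells grown to confluence over 48 h, then loaded with 10 μM Fluo-4/AM and 0.2% pluronic acid in Krebs–HEPES (pH 7.4) for 45 min at 37 °C and washed. Compound added 10 min before depolarisation with KCl 70 mM. Fluorescence read at ex 485/em 520 nm and normalised to Fmax (Triton X-100) and Fmin (MnCl2). Inhibition taken against the K+ response without compound; ≥6 experiments.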

Hippocampal neurone = assay: as §3; assay type: functional; summary of the method: as §4
Cortical neurone [12] = assay: Neuroprotective activity in rat cortical motor neurons assessed as reversal of veratridine-induced cytotoxicity at 0.1 uM incubated for 24 hrs followed by coincubation with veratridine for 24 hrs by MTT assay; assay type: functional

Compound | Activity (Homo sapiens [1]) | Activity (Homo sapiens [2]) | inhibition (INH) [3] | Activity (SH-SY5Y [4]) | Activity [5] | Activity (SH-SY5Y [6]) | Activity (Cortical neurone [7]) | inhibition (Bos taurus [8]) | inhibition (Bos taurus [9]) | inhibition (Bos taurus [10]) | inhibition (INH) [11] | Activity (Hippocampal neurone) | Activity (Cortical neurone [12])
CC12CC3CC(C)(C1)CC(N)(C3)C2 | 77% | 78% | – | – | – | – | – | – | – | – | – | – | –
CN(C)Cc1c[nH]c2ccc(Br)cc12 [BROMOGRAMINE] | 80% | 76% | 3% | 47% | 40% | Non-Toxic | – | – | – | – | – | – | –
Cc1ccc2[nH]cc(CN3CCCCC3)c2c1 | 71% | 69% | 16% | 38% | – | Non-Toxic | – | – | – | – | – | – | –
C#CCn1cc(CN(C)C)c2cc(C)ccc21 | 80% | 74% | 14% | 12% | – | Non-Toxic | – | – | – | – | – | – | –
Cc1ccc2c(c1)c(CN1CCCCC1)cn2CCCCN1CCCCC1 | 72% | 70% | 4% | 26% | – | Non-Toxic | – | – | – | – | – | – | –
CN(C)Cc1cn(Cc2ccccc2)c2ccc(Br)cc12 | 81% | 78% | 38% | 56% | – | Non-Toxic | – | – | – | – | – | – | –
c1ccc2c(CN3CCCCC3)c[nH]c2c1 | 76% | 79% | 30% | 47% | – | Non-Toxic | Toxic | – | – | – | – | – | –
Cc1ccc2c(c1)c(CN1CCCCC1)cn2Cc1ccccc1 | 77% | 78% | 22% | 56% | – | Non-Toxic | – | 40% | Active | Active | – | – | –
C#CCn1cc(CN(C)C)c2cc(Br)ccc21 | 70% | 64% | 10% | 12% | – | Non-Toxic | – | – | – | – | – | – | –
Cc1ccc2[nH]cc(CN(C)C)c2c1 | 79% | 77% | 10% | 59% | – | Non-Toxic | – | – | – | – | – | – | –
Brc1ccc2c(c1)c(CN1CCCCC1)cn2Cc1ccccc1 | 79% | 70% | 45% | 54% | – | Non-Toxic | – | Active | – | – | – | – | –
Cc1ccc2c(c1)c(CN(C)C)cn2CCCCN1CCCCC1 | 74% | 68% | 16% | 37% | – | Non-Toxic | – | – | – | – | – | – | –
CCCCn1cc(CN2CCCCC2)c2cc(Br)ccc21 | 78% | 79% | 63% | 71% | – | Non-Toxic | – | Active | – | – | – | – | –
C#CCn1cc(CN2CCCCC2)c2cc(C)ccc21 | 71% | 66% | 25% | 42% | – | Non-Toxic | – | – | – | – | – | – | –
COc1ccc2[nH]cc(CCNC(C)=O)c2c1 [MELATONIN] | – | – | – | 43% | – | – | – | – | – | – | – | – | –
Brc1ccc2[nH]cc(CN3CCCCC3)c2c1 | 74% | 67% | 7% | 60% | – | Non-Toxic | – | – | – | – | – | – | –
CN(C)Cc1c[nH]c2ccccc12 [GRAMINE] | 80% | 76% | 25% | 45% | – | – | – | Active | – | – | – | – | –
CCCCn1cc(CN2CCCCC2)c2cc(C)ccc21 | 69% | 66% | 21% | 46% | – | Non-Toxic | – | Active | – | – | – | – | –
COC(=O)C1=C(C)NC(C)=C(C(=O)OC)C1c1ccccc1[N+](=O)[O-] [NIFEDIPINE] | – | – | – | – | – | – | – | – | – | – | 73% | – | –
Cc1ccc2c(c1)c(CN(C)C)cn2Cc1ccccc1 | 73% | 66% | 18% | 44% | – | Non-Toxic | – | – | – | – | – | – | –
CCCCn1cc(CN(C)C)c2cc(Br)ccc21 | 81% | 76% | 14% | 66% | 40% | Non-Toxic | – | – | – | – | – | – | –
ClCCCCn1cc(CN2CCCCC2)c2cc(Br)ccc21 | 68% | 62% | 57% | 48% | – | Non-Toxic | – | – | – | – | – | – | –
CCOC(=O)CCCn1cc(CN2CCCCC2)c2cc(Br)ccc21 | 73% | 71% | 16% | 43% | – | Non-Toxic | – | – | – | – | – | – | –
CN(C)Cc1cn(CCCCN2CCCCC2)c2ccc(Br)cc12 | 73% | 68% | 14% | 31% | – | Non-Toxic | – | – | – | – | – | – | –
C#CCn1cc(CN2CCCCC2)c2cc(Br)ccc21 | 77% | 72% | 42% | 47% | – | Non-Toxic | – | – | – | – | – | – | –
CCOC(=O)CCCn1cc(CN(C)C)c2cc(Br)ccc21 | 76% | 66% | 13% | 58% | – | Non-Toxic | – | – | – | – | – | Active | –
Cc1ccc2c(c1)c(CN1CCCCC1)cn2CCCCCl | 71% | 62% | 35% | 56% | – | Non-Toxic | – | – | – | – | – | Active | –
Brc1ccc2c(c1)c(CN1CCCCC1)cn2CCCCN1CCCCC1 | 73% | 70% | 19% | 61% | – | Non-Toxic | Toxic | – | – | – | – | – | 0%
